Laboratory results taken from ChEMBL document CHEMBL4689842, “EUbOPEN Chemogenomics Library wave 1” (2021).

Test system: U2OS
Experiment: Multiplex assay against U2OS
Format: toxicity, cell-based
Conditions: human
Method in brief: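 Values for tubulin, mitochondrial-mass and membrane-permeability phenotypes are per cents of cells with healthy nuclei. These cells were identified by CellPathfinder machine-learning gating of live cells that had been stained at seeding with Hoechst33342, BioTracker Green Microtubule Cytoskeleton Dye, MitoTracker Red and Annexin V Alexa Fluor 680 and imaged on a CQ1 microscope at 37°C and 5% CO2 after compound addition. The gating first set Hoechst high-intensity objects apart from normal cells, then split normal cells into healthy, pyknosed or fragmented nuclei, and pyknosed cells into mitotic or apoptotic.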

[1] = 12 h, 1 µM, compound concentration 1 uM, replicate 1
[2] = 12 h, 1 µM, compound concentration 1 uM, replicate 2
[3] = 12 h, 10 µM, compound concentration 10 uM, replicate 1
[4] = 12 h, 10 µM, compound concentration 10 uM, replicate 2
[5] = 24 h, 1 µM, compound concentration 1 uM, replicate 1
[6] = 24 h, 1 µM, compound concentration 1 uM, replicate 2
[7] = 24 h, 10 µM, compound concentration 10 uM, replicate 1
[8] = 24 h, 10 µM, compound concentration 10 uM, replicate 2
[9] = 48 h, 1 µM, compound concentration 1 uM, replicate 1
[10] = 48 h, 1 µM, compound concentration 1 uM, replicate 2
[11] = 48 h, 10 µM, compound concentration 10 uM, replicate 1
[12] = 48 h, 10 µM, compound concentration 10 uM, replicate 2

CC(C)NC(=O)N1CC[C@H](NC2=Nc3cc(F)ccc3N(CC(F)F)c3ccc(Cl)cc32)C1
Population Apoptotic (%) [1]: 50% | Population Fragmented Nuclei (%) [1]: 11% | Population Healthy Nuclei (%) [1]: 75% | Population Hoechst High Intensity Objects (%) [1]: 7% | Population Membrane Permeable-Phenotype (%) [1]: 7% | Population Mitochondria Different-Phenotype (%) [1]: 8% | Population Mitotic Cells (%) [1]: 50% | Population Normal (%) [1]: 92% | Population Pyknosed Nuclei (%) [1]: 13% | Population Tubulin-Different-Phenotype (%) [1]: 19% | Total Cell Count [1]: 469 | Population Apoptotic (%) [2]: 33% | Population Fragmented Nuclei (%) [2]: 5% | Population Healthy Nuclei (%) [2]: 89% | Population Hoechst High Intensity Objects (%) [2]: 9% | Population Membrane Permeable-Phenotype (%) [2]: 4% | Population Mitochondria Different-Phenotype (%) [2]: 18% | Population Mitotic Cells (%) [2]: 66% | Population Normal (%) [2]: 90% | Population Pyknosed Nuclei (%) [2]: 5% | Population Tubulin-Different-Phenotype (%) [2]: 14% | Total Cell Count [2]: 293 | Population Apoptotic (%) [3]: 47% | Population Fragmented Nuclei (%) [3]: 11% | Population Healthy Nuclei (%) [3]: 72% | Population Hoechst High Intensity Objects (%) [3]: 11% | Population Membrane Permeable-Phenotype (%) [3]: 4% | Population Mitochondria Different-Phenotype (%) [3]: 52% | Population Mitotic Cells (%) [3]: 52% | Population Normal (%) [3]: 88% | Population Pyknosed Nuclei (%) [3]: 15% | Population Tubulin-Different-Phenotype (%) [3]: 89% | Total Cell Count [3]: 96 | Population Apoptotic (%) [4]: 0% | Population Fragmented Nuclei (%) [4]: 6% | Population Healthy Nuclei (%) [4]: 81% | Population Hoechst High Intensity Objects (%) [4]: 13% | Population Membrane Permeable-Phenotype (%) [4]: 13% | Population Mitochondria Different-Phenotype (%) [4]: 63% | Population Mitotic Cells (%) [4]: 100% | Population Normal (%) [4]: 86% | Population Pyknosed Nuclei (%) [4]: 11% | Population Tubulin-Different-Phenotype (%) [4]: 58% | Total Cell Count [4]: 62 | Population Apoptotic (%) [5]: 53% | Population Fragmented Nuclei (%) [5]: 9% | Population Healthy Nuclei (%) [5]: 78% | Population Hoechst High Intensity Objects (%) [5]: 6% | Population Membrane Permeable-Phenotype (%) [5]: 10% | Population Mitochondria Different-Phenotype (%) [5]: 28% | Population Mitotic Cells (%) [5]: 46% | Population Normal (%) [5]: 93% | Population Pyknosed Nuclei (%) [5]: 12% | Population Tubulin-Different-Phenotype (%) [5]: 21% | Total Cell Count [5]: 453 | Population Apoptotic (%) [6]: 50% | Population Fragmented Nuclei (%) [6]: 5% | Population Healthy Nuclei (%) [6]: 88% | Population Membrane Permeable-Phenotype (%) [6]: 6% | Population Mitochondria Different-Phenotype (%) [6]: 19% | Population Mitotic Cells (%) [6]: 50% | Population Pyknosed Nuclei (%) [6]: 5% | Population Tubulin-Different-Phenotype (%) [6]: 9% | Total Cell Count [6]: 281 | Population Apoptotic (%) [7]: 56% | Population Fragmented Nuclei (%) [7]: 14% | Population Healthy Nuclei (%) [7]: 61% | Population Hoechst High Intensity Objects (%) [7]: 6% | Population Membrane Permeable-Phenotype (%) [7]: 15% | Population Mitochondria Different-Phenotype (%) [7]: 61% | Population Mitotic Cells (%) [7]: 43% | Population Normal (%) [7]: 93% | Population Pyknosed Nuclei (%) [7]: 23% | Population Tubulin-Different-Phenotype (%) [7]: 79% | Total Cell Count [7]: 112 | Population Apoptotic (%) [8]: 83% | Population Fragmented Nuclei (%) [8]: 13% | Population Healthy Nuclei (%) [8]: 73% | Population Hoechst High Intensity Objects (%) [8]: 10% | Population Membrane Permeable-Phenotype (%) [8]: 6% | Population Mitochondria Different-Phenotype (%) [8]: 57% | Population Mitotic Cells (%) [8]: 16% | Population Normal (%) [8]: 90% | Population Pyknosed Nuclei (%) [8]: 13% | Population Tubulin-Different-Phenotype (%) [8]: 51% | Total Cell Count [8]: 75 | Population Apoptotic (%) [9]: 52% | Population Fragmented Nuclei (%) [9]: 10% | Population Healthy Nuclei (%) [9]: 77% | Population Membrane Permeable-Phenotype (%) [9]: 3% | Population Mitochondria Different-Phenotype (%) [9]: 23% | Population Mitotic Cells (%) [9]: 47% | Population Pyknosed Nuclei (%) [9]: 11% | Population Tubulin-Different-Phenotype (%) [9]: 23% | Total Cell Count [9]: 499 | Population Apoptotic (%) [10]: 25% | Population Fragmented Nuclei (%) [10]: 4% | Population Healthy Nuclei (%) [10]: 87% | Population Hoechst High Intensity Objects (%) [10]: 6% | Population Membrane Permeable-Phenotype (%) [10]: 10% | Population Mitochondria Different-Phenotype (%) [10]: 26% | Population Mitotic Cells (%) [10]: 75% | Population Normal (%) [10]: 93% | Population Pyknosed Nuclei (%) [10]: 7% | Population Tubulin-Different-Phenotype (%) [10]: 22% | Total Cell Count [10]: 259 | Population Apoptotic (%) [11]: 82% | Population Fragmented Nuclei (%) [11]: 23% | Population Healthy Nuclei (%) [11]: 47% | Population Hoechst High Intensity Objects (%) [11]: 6% | Population Membrane Permeable-Phenotype (%) [11]: 20% | Population Mitochondria Different-Phenotype (%) [11]: 44% | Population Mitotic Cells (%) [11]: 17% | Population Normal (%) [11]: 93% | Population Pyknosed Nuclei (%) [11]: 29% | Population Tubulin-Different-Phenotype (%) [11]: 76% | Total Cell Count [11]: 160 | Population Apoptotic (%) [12]: 69% | Population Fragmented Nuclei (%) [12]: 13% | Population Healthy Nuclei (%) [12]: 60% | Population Hoechst High Intensity Objects (%) [12]: 13% | Population Membrane Permeable-Phenotype (%) [12]: 41% | Population Mitochondria Different-Phenotype (%) [12]: 61% | Population Mitotic Cells (%) [12]: 30% | Population Normal (%) [12]: 86% | Population Pyknosed Nuclei (%) [12]: 25% | Population Tubulin-Different-Phenotype (%) [12]: 58% | Total Cell Count [12]: 115
